Assay results published in ChEMBL document CHEMBL5344483, “Design and synthesis of novel chloropyridazine hybrids as promising anticancer agents acting by apoptosis induction and PARP-1 inhibition through a molecular hybridization strategy” (RSC Med Chem, 2024).
Active and inactive are the calls of the source. No cut-off for these calls is given here.

How the values were obtained:
MCF7 = experiment: Anticancer activity against human MCF7 cells assessed as growth inhibition at 100 microg/mL by SRB assay relative to control; assay type: functional; conditions: read-out: GI
How it was run: (§1)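 Cells seeded at 3×10^3 per well and allowed to attach for 24 h. Treated with 100 µg/mL compound for 48 h, triplicate wells, with a 1% v/v DMSO vehicle control. Fixed in 20% TCA, stained with 0.4% SRB, and OD read at 570 nm. Survival fraction is treated OD/control OD.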

HNO 97 cell line [1] = experiment: Induction of apoptosis in human HNO97 cells assessed as measuring fold increase in p53 protein expression level by sandwiched immunoassay relative to control; assay type: functional
How it was run: (§2)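 Sandwich ELISA on antibody-precoated wells. Sample incubated 1 h at 37 °C, then biotin-conjugated detection antibody 1 h at 37 °C, then avidin-HRP 30 min at 37 °C, with washes between steps. TMB substrate 10–20 min at 37 °C in the dark, stopped with sulphuric acid, read at 450 nm. Duplicate readings, zero-standard subtracted, quantified against a 7-point standard curve.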

NCI-H460 = experiment: Anticancer activity against human NCI-H460 cells assessed as growth inhibition at 100 microg/mL by SRB assay relative to control; assay type: functional; conditions: read-out: GI; how it was run: as §1
HNO 97 cell line [2] = experiment: Cytotoxicity against human HNO97 cells by SRB assay; assay type: functional, cell-based
How it was run: (§3)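 Cells seeded at 3×10^3 per well and allowed to attach for 24 h. Exposed to […], 12.5, 25 and 50 µg/mL for 48 h, triplicate wells per concentration, with a 1% v/v DMSO vehicle. Fixed in 20% TCA, stained with 0.4% SRB, and OD read at 570 nm. IC50 from sigmoidal dose-response fit of survival fraction (treated/control OD).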

HNO 97 cell line [3] = experiment: Induction of cell cycle arrest in human HNO97 cells assessed as cell population at G2-M phase by flow cytometry (reference value: 2.42%); assay type: functional
[4] = target: Poly [ADP-ribose] polymerase 1 (Homo sapiens, UniProt P09874); experiment: Inhibition of human PARP-1 in MDA-MB-231 cells assessed as accumulation of cleaved PARP-1 by immunoblot analysis; assay type: cell-based
Chain of Poly [ADP-ribose] polymerase 1 (P09874 whole entry): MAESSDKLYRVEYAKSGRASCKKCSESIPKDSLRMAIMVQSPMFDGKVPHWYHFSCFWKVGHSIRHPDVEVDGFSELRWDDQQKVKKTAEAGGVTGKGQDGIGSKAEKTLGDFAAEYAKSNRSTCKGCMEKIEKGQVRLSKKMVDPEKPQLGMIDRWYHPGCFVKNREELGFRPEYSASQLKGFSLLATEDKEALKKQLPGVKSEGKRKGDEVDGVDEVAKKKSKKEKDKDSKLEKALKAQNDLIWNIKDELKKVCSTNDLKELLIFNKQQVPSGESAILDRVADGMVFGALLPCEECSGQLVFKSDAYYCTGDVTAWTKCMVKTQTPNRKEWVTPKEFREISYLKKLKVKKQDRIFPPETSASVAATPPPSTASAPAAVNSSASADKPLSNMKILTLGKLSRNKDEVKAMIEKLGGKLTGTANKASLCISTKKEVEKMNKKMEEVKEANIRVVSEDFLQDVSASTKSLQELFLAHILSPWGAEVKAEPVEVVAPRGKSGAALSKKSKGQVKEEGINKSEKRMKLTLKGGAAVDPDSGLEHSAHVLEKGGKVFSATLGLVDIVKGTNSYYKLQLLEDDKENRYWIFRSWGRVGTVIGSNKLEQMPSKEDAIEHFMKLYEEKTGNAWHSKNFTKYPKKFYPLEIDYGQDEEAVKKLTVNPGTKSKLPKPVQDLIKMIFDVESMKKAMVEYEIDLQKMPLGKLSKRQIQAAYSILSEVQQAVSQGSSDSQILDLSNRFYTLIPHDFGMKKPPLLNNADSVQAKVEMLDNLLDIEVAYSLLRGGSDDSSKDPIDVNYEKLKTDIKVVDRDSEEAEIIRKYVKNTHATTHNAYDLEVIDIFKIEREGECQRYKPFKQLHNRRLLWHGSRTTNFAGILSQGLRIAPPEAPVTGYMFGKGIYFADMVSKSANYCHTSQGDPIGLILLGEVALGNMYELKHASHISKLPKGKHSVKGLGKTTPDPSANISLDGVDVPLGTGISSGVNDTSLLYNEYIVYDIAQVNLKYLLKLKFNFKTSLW
How it was run: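 Drug-treated cells lysed and protein measured by BCA. Lysate (30 µg) separated by SDS-PAGE and transferred to PVDF. Probed with anti-PARP1 primary antibody (1:1000), then HRP-conjugated secondary (1:10,000), with alpha-tubulin as loading probe. Detected by ECL. Blots representative of at least three independent experiments.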

MDA-MB-468 [5] = experiment: Anticancer activity against human MDA-MB-468 cells assessed as growth inhibition at 100 microg/mL by SRB assay relative to control; assay type: functional; conditions: read-out: GI; how it was run: as §1
HNO 97 cell line [6] = experiment: Anticancer activity against human HNO97 cells assessed as growth inhibition at 100 microg/mL by SRB assay relative to control; assay type: functional; conditions: read-out: GI; how it was run: as §1
HNO 97 cell line [7] = experiment: Induction of apoptosis in human HNO97 cells assessed as measuring fold increase in caspase-6 protein expression level by sandwiched immunoassay relative to control; assay type: functional; how it was run: as §2
FaDu [8] = experiment: Anticancer activity against human FaDu cells assessed as growth inhibition at 100 microg/mL by SRB assay relative to control; assay type: functional; conditions: read-out: GI; how it was run: as §1
A549 = experiment: Anticancer activity against human A549 cells assessed as growth inhibition at 100 microg/mL by SRB assay relative to control; assay type: functional; conditions: read-out: GI; how it was run: as §1
HNO 97 cell line [9] = experiment: Induction of cell cycle arrest in human HNO97 cells assessed as cell population at G0-G1 phase by flow cytometry (reference value: 63.31%); assay type: functional
HNO 97 cell line [10] = experiment: Induction of apoptosis in human HNO97 cells assessed as measuring fold decrease in Bcl-2 protein expression level by sandwiched immunoassay relative to control; assay type: functional; how it was run: as §2
Huh-7 = experiment: Anticancer activity against human Huh-7 cells assessed as growth inhibition at 100 microg/mL by SRB assay relative to control; assay type: functional; conditions: read-out: GI; how it was run: as §1
[11] = Cytotoxicity against human HSF (VGS) cells assessed as growth inhibition at 100 microg/mL by SRB assay relative to control; assay type: toxicity, cell-based; conditions: at 100 µg/mL, read-out: GI
A-375 = experiment: Anticancer activity against human A-375 cells assessed as growth inhibition at 100 microg/mL by SRB assay relative to control; assay type: functional; conditions: read-out: GI; how it was run: as §1
HNO 97 cell line [12] = experiment: Induction of apoptosis in human HNO97 cells assessed as measuring fold decrease in CK 18 protein expression level by sandwiched immunoassay relative to control; assay type: functional; how it was run: as §2
SK-BR-3 = experiment: Anticancer activity against human SK-BR-3 cells assessed as growth inhibition at 100 microg/mL by SRB assay relative to control; assay type: functional; conditions: read-out: GI; how it was run: as §1
MDA-MB-231 = experiment: Antiproliferative activity against human MDA-MB-231 cells assessed as reduction in cell growth by coomassie Brilliant Blue staining based analysis; assay type: functional
HNO 97 cell line [13] = experiment: Induction of apoptosis in human HNO97 cells assessed as measuring fold increase in Bax protein expression level by sandwiched immunoassay relative to control; assay type: functional; how it was run: as §2
HNO 97 cell line [14] = experiment: Induction of cell cycle arrest in human HNO97 cells assessed as cell population at S phase by flow cytometry (reference value: 34.27%); assay type: functional
FaDu [15] = experiment: Cytotoxicity against human FaDu cells by SRB assay; assay type: functional, cell-based; how it was run: as §3
MDA-MB-468 [16] = experiment: Cytotoxicity against human MDA-MB-468 cells by SRB assay; assay type: functional, cell-based; how it was run: as §3
HNO 97 cell line [17] = experiment: Induction of apoptosis in human HNO97 cells assessed as measuring fold increase in caspase-3 protein expression level by sandwiched immunoassay relative to control; assay type: functional; how it was run: as §2
HCT-116 = experiment: Anticancer activity against human HCT-116 cells assessed as growth inhibition at 100 microg/mL by SRB assay relative to control; assay type: functional; conditions: read-out: GI; how it was run: as §1
HeLa = experiment: Anticancer activity against human HeLa cells assessed as growth inhibition at 100 microg/mL by SRB assay relative to control; assay type: functional; conditions: read-out: GI; how it was run: as §1

| SMILES | inhibition of growth at 100 µg/mL (MCF7) [%] | fold change (FC) (HNO 97 cell line [1]) | inhibition of growth at 100 µg/mL (NCI-H460) [%] | IC50 (HNO 97 cell line [2]) [µM] | inhibition of growth at 100 µg/mL (MDA-MB-468 [5]) [%] | inhibition of growth at 100 µg/mL (HNO 97 cell line [6]) [%] | fold change (FC) (HNO 97 cell line [7]) | inhibition of growth at 100 µg/mL (FaDu [8]) [%] | inhibition of growth at 100 µg/mL (A549) [%] | fold change (FC) (HNO 97 cell line [10]) | inhibition of growth at 100 µg/mL (Huh-7) [%] | inhibition at 100 microg/mL [11] [%] | inhibition of growth at 100 µg/mL (A-375) [%] | fold change (FC) (HNO 97 cell line [12]) | inhibition of growth at 100 µg/mL (SK-BR-3) [%] | Activity (MDA-MB-231) | fold change (FC) (HNO 97 cell line [13]) | IC50 (MDA-MB-468 [16]) [µM] | fold change (FC) (HNO 97 cell line [17]) | inhibition of growth at 100 µg/mL (HCT-116) [%] | also measured |
| --- | --- | --- | --- | --- | --- | --- | --- | --- | --- | --- | --- | --- | --- | --- | --- | --- | --- | --- | --- | --- | --- |
| Nc1ccc(C(=O)/C=C/c2ccc(Oc3ccc(Cl)nn3)cc2)cc1 | 67.9 | 3.9 | 61.3 | 12.2 | 95 | 89.1 | 9.76 | 86.7 | 66.5 | 0.59 | 73.9 | 68.1 | 56.1 | 0.54 | 77.5 | Active | 14.9 | 11.4 | 7.55 | 66.9 | Activity (HNO 97 cell line [3]): 1.05%; inhibition [4]: Active; Activity (HNO 97 cell line [9]): 83.28%; Activity (HNO 97 cell line [14]): 15.66%; IC50 (FaDu [15]): 27 µM; inhibition of growth at 100 µg/mL (HeLa): 82.3% |
| O=C(/C=C/c1ccc(Oc2ccc(Cl)nn2)cc1)c1ccc(OCc2ccc(Cl)cc2Cl)cc1 | 54.4 | 5.75 | 52.4 | 11.1 | 84.2 | 83.3 | 9.79 | 81.6 | 65 | 0.66 | 67.8 | 50.7 | 70.5 | 0.5 | 60.9 | Active | 11.54 | 21.5 | 8.7 | 75.1 | Activity (HNO 97 cell line [3]): 8.57%; Activity (HNO 97 cell line [9]): 66.3%; Activity (HNO 97 cell line [14]): 25.13%; IC50 (FaDu [15]): 60.6 µM; inhibition of growth at 100 µg/mL (HeLa): 55% |
| CC(=O)Nc1cccc(C(=O)/C=C/c2ccc(Oc3ccc(Cl)nn3)cc2)c1 | 68.7 | 7.01 | 69.6 | 13 | 91.1 | 83.7 | 10.49 | 66.3 | 71.5 | 0.65 | 70.8 | 70 | 73 | 0.43 | 55.5 | Active | 18.26 | 30.1 | 9.44 | 77.8 | inhibition [4]: Active; inhibition of growth at 100 µg/mL (HeLa): 73.9% |
